Assay [1] deals with T1, NAD-dependent protein deacetylase sirtuin-1 (Homo sapiens) (UniProt Q96EB6).
T1 sequence (whole entry): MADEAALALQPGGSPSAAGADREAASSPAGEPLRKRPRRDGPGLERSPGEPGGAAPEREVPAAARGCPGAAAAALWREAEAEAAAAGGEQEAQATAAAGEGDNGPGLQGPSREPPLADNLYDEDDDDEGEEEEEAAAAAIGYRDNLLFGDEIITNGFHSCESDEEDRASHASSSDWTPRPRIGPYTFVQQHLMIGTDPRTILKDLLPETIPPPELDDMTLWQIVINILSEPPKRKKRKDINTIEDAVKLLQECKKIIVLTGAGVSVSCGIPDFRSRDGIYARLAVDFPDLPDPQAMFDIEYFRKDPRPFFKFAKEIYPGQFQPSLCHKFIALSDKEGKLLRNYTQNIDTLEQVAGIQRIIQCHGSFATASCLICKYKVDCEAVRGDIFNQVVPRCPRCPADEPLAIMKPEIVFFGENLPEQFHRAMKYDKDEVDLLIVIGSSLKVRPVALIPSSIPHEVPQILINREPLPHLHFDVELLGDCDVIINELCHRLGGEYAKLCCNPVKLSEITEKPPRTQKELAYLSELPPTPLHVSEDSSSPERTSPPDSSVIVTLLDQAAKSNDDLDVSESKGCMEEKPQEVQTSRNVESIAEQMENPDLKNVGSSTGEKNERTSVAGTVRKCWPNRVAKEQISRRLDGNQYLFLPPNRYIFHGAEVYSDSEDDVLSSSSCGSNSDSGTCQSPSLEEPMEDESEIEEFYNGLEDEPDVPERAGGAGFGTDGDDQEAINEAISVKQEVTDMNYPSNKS
The assay can be described thus: Substrate activity at recombinant human SIRT1 assessed as decrotonylation by measuring increase in fluorescence intensity at 10 uM in presence of NAD+ by fluorescence photometric method. A digest of the protocol: (§1)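 Recombinantly expressed, purified sirtuin (40 ng/μl) incubated with probe (10 μM, from 5 mM DMSO stock) and NAD+ at 37 °C in 20 mM HEPES pH 8.0 with 1 mM MgCl2, 2.7 mM KCl, 150 mM NaCl. Fluorescence read with excitation 480 nm, emission 545 nm.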

The target in assay [2] is T2, NAD-dependent protein deacetylase sirtuin-3, mitochondrial (Homo sapiens) (UniProt Q9NTG7).
T2 sequence (whole entry): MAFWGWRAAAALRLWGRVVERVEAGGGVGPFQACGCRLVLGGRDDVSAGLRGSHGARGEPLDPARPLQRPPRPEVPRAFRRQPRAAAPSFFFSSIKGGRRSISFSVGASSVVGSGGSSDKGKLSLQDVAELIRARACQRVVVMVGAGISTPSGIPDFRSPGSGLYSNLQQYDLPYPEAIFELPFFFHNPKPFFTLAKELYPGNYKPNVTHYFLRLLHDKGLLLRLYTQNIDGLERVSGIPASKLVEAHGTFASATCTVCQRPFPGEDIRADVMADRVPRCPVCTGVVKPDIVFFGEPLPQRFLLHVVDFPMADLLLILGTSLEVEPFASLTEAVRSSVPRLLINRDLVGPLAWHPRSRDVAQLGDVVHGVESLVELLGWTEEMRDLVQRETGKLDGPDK
Description: Substrate activity at recombinant human SIRT3 assessed as decrotonylation by measuring increase in fluorescence intensity at 10 uM in presence of NAD+ by fluorescence photometric method. Summed up:
as §1

In assay [3] the target is NAD-dependent protein deacylase sirtuin-5, mitochondrial (Homo sapiens) (UniProt Q9NXA8). The assay can be described thus: Substrate activity at recombinant human SIRT5 assessed as decrotonylation by measuring increase in fluorescence intensity at 10 uM in presence of NAD+ by fluorescence photometric method. Summed up:
as §1

The target in assay [4] is NAD-dependent protein deacylase sirtuin-6 (Homo sapiens) (UniProt Q8N6T7). Description: Substrate activity at recombinant human SIRT6 assessed as decrotonylation by measuring increase in fluorescence intensity at 10 uM in presence of NAD+ by fluorescence photometric method. Summed up: as §1
Assay [5] deals with T3, NAD-dependent protein deacetylase sirtuin-2 (Homo sapiens) (UniProt Q8IXJ6).
T3 sequence (whole entry): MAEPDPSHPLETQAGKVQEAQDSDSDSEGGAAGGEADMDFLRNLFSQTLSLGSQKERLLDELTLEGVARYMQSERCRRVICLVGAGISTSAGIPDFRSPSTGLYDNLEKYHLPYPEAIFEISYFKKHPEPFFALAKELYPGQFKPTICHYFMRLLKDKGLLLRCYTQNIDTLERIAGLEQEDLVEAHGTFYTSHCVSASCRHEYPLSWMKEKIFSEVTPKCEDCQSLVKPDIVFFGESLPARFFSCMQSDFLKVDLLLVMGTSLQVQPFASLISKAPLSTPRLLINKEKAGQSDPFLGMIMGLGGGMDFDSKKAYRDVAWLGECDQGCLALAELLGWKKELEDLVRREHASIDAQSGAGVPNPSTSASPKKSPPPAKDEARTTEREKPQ
Description: Substrate activity at recombinant human SIRT2 assessed as decrotonylation by measuring increase in fluorescence intensity at 10 uM in presence of NAD+ by fluorescence photometric method. The following applies: time hrs <=3, TDE = time-dependent effect. Summed up: as §1

The nature of assay [6]: Binding affinity to histidine at 10 uM by fluorescence photometric method. A digest of the protocol:
(§2)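 Interferent test: probe at 10 μM treated with each species (amino acids, butylamine) at 100 μM, no enzyme; fluorescence spectra of the reaction mixtures recorded (excitation 480 nm).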

The target in assay [7] is T3, NAD-dependent protein deacetylase sirtuin-2 (Homo sapiens). The assay can be described thus: Substrate activity at recombinant human SIRT2 assessed as decrotonylation by measuring absorption peak for formation of N-NBD at 10 uM measured after 3 hrs in presence of NAD+ by UV-VS absorption spectra analysis. Summed up:
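Probe (10 μM, from 5 mM DMSO stock) reacted with recombinant purified Sirt2 (40 ng/μl) and 200 μM NAD+ in 20 mM HEPES pH 8.0 (1 mM MgCl2, 2.7 mM KCl, 150 mM NaCl) at 37 °C for 3 h. Absorbance spectra collected from 300 to 550 nm before and after the reaction.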

Assay [8] can be described thus: Binding affinity to lysine at 10 uM by fluorescence photometric method. Summed up:
as §2

Assay [9] concerns the target T3, NAD-dependent protein deacetylase sirtuin-2 (Homo sapiens). The assay can be described thus: Substrate activity at recombinant human SIRT2 assessed as decrotonylation by measuring increase in fluorescence intensity at 10 uM measured after 3 hrs in presence of NAD+ by fluorescence photometric method relative to control. Summed up: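 Probe (10 μM) incubated 3 h at 37 °C with recombinant Sirt2 (40 ng/μl) and 200 μM NAD+ in 20 mM HEPES pH 8.0 with salts. Emission scanned 510–600 nm (excitation 480 nm, slit 5 nm). Signal compared with controls lacking enzyme and/or NAD+, and with probe alone; fold increase derived.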

Assay [10] in a line: Binding affinity to cysteine at 10 uM by fluorescence photometric method. Summed up:
as §2

Each structure is given as a SMILES string. Active and inactive are the calls of the source. No cut-off for these calls is given here.

Chain of NAD-dependent protein deacylase sirtuin-5, mitochondrial (Homo sapiens) (Q9NXA8 37-310 limits assumed): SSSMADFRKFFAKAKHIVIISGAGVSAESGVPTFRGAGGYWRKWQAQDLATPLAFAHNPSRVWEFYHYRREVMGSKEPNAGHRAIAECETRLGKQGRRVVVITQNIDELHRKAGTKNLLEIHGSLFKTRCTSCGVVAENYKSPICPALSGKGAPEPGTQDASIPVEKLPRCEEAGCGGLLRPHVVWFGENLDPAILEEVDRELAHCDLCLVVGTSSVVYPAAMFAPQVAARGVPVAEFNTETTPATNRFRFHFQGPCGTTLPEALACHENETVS
Chain of NAD-dependent protein deacylase sirtuin-6 (Homo sapiens) (Q8N6T7 whole entry): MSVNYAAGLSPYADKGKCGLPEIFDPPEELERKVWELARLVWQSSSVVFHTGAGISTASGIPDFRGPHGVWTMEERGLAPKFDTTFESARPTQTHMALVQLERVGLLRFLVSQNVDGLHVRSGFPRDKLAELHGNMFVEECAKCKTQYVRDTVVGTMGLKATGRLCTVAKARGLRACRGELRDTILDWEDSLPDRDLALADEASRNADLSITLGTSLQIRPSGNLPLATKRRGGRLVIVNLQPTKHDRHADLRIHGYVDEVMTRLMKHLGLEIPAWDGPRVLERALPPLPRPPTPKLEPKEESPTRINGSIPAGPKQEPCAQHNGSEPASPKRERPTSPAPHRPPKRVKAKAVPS

Consider `C/C=C/C(=O)NCCCC[C@H](NC(=O)CNC(=O)[C@H](CC(C)C)NC(C)=O)C(=O)NCCOCCOc1ccc([N+](=O)[O-])c2nonc12`, for which the outcome in assay [1] was Active. In addition, the result in assay [2], in assay [3] and in assay [4] was inactive.

As for `C/C=C/C(=O)NCCCC[C@H](NC(=O)OC(C)(C)C)C(=O)NCCOCCOc1ccc([N+](=O)[O-])c2nonc12`, the Activity entry in [5] was “Tde”; in assay [7] it was 480 nm. In assay [1], the result was Active. Also, the outcome in assay [2], in assay [6], in assay [3], in [4], in assay [8] and in [10] was inactive. Moreover, the fold change (FC) in assay [9] was 5.

Source of the values: ChEMBL document CHEMBL4732140, “Single-step fluorescent probes to detect decrotonylation activity of HDACs through intramolecular reactions” (Eur J Med Chem, 2021).
